The record followed here is ChEMBL document CHEMBL1156750 (Bioorg Med Chem Lett, 2009).

pIC50: −log10 of the molar value.

One may read the pIC50 as the IC50 on a negative log10 scale, so that one unit is a factor of ten. A high value points to a small IC50.

The subject of one assay is Plasma. In words: Anticoagulant activity in human plasma assessed as concentration required to double the prothrombin based clotting time after 30 seconds. Format: functional. The essentials: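 Human plasma prothrombin-based clotting time; value is the inhibitor concentration that doubles the clotting time, averaged from two independent determinations.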
The next assay has as its target Cytochrome P450 2C19 (Homo sapiens, UniProt P33261). In words: Inhibition of CYP2C19. In kind it is ADME.
The next assay addresses Cytochrome P450 3A4 (Homo sapiens, UniProt P08684). In words: Inhibition of CYP3A4 using BFC as a substrate. In kind it is ADME.
The next assay deals with Cytochrome P450 2C9 (Homo sapiens, UniProt P11712). As to the kind of experiment: Inhibition of CYP2C9. In kind it is ADME.
A further assay concerns the target Coagulation factor X (Homo sapiens, UniProt P00742).
Assay [1] concerns Rattus norvegicus. In words: Anticoagulant activity against Sprague-Dawley rat arterial thrombosis model induced by topical application of Fecl2. In kind it is functional. The procedure, abridged:
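Rat carotid artery thrombosis: vehicle (PEG-400) or compound given by 1 mL/kg gavage at 0 min (5, 10, 15, 30 mg/kg; n = 5, 6, 6, 4; vehicle n = 8), with aspirin 10 mg/kg iv 15 min before FeCl2. Rats anesthetized at 30 min. 50% FeCl2 applied topically at 60 min for 10 min. Thrombus weight taken 1 h later. ANOVA with Dunnett's test.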

For assay [2], the system named is Rattus norvegicus. In words: Ex vivo anticoagulant activity in Sprague-Dawley rat assessed as prolongation of prothrombin time at 30mg/kg, id after 120 mins. Format: functional. The essentials:
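Anesthetized rats dosed intraduodenally at 30 mg/kg in 10% ethanol/90% PEG300, then a saline flush. Arterial blood drawn into 3.8% Na-citrate (1/10, v/v) before dosing and at 30, 60, 90 and 120 min. Ex vivo prothrombin time measured on a micro coagulation analyzer using Thromboplastin-C reagent.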

Sequence of Cytochrome P450 2C9 (P11712 whole entry): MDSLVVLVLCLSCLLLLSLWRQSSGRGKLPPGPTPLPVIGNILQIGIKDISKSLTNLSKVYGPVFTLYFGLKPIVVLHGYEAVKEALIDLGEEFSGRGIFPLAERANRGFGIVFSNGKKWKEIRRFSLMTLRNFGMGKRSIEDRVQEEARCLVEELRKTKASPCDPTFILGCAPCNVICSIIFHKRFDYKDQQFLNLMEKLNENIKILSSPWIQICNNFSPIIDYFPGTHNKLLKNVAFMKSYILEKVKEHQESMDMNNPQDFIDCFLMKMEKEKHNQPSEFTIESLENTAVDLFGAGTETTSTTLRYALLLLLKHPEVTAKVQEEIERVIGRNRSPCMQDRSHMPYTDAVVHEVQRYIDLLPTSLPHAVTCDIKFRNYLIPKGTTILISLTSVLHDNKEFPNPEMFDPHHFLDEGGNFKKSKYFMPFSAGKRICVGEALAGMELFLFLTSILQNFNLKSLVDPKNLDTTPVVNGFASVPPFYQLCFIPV
Sequence of Cytochrome P450 3A4 (P08684 whole entry): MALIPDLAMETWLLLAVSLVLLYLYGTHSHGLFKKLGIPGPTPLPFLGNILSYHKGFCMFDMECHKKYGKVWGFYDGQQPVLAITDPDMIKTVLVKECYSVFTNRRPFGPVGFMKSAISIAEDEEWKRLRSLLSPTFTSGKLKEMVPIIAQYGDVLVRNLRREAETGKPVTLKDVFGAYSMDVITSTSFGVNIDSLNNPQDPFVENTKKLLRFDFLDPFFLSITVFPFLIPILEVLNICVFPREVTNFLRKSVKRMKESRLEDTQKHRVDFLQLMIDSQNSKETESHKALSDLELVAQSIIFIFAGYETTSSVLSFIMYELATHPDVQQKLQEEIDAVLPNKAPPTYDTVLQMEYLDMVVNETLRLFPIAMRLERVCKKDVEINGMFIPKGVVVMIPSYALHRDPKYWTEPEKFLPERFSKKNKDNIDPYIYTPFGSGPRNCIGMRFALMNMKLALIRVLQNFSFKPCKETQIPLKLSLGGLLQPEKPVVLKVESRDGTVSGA
Sequence of Coagulation factor X (P00742 41-179 limits assumed): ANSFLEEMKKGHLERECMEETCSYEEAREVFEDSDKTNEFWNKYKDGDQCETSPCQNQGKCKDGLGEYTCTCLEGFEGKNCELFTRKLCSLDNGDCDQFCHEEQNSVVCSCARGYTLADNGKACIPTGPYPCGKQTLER
Sequence of Coagulation factor X (P00742 235-488 limits assumed): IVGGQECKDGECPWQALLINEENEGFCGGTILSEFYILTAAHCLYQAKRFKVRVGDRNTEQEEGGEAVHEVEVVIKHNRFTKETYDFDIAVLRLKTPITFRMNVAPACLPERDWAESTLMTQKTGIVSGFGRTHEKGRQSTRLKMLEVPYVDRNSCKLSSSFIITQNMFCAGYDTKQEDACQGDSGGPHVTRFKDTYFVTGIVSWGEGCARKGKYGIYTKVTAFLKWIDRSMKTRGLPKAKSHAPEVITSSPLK
Sequence of Cytochrome P450 2C19 (P33261 whole entry): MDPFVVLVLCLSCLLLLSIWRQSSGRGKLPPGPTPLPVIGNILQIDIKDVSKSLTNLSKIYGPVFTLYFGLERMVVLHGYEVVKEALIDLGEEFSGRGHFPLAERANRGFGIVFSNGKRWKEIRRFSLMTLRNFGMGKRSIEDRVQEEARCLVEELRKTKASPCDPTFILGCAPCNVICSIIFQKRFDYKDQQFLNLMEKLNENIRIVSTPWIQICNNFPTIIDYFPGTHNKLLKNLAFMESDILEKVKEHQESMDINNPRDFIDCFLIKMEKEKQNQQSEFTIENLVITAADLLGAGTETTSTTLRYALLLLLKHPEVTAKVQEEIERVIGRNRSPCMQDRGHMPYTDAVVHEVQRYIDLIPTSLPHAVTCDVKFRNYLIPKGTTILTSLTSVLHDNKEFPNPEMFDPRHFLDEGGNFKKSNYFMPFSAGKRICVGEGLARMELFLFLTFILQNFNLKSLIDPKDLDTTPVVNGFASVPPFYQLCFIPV

On to `Cc1cc2cc(N/C(=N\C(N)=O)N[C@H]3CCCCN(CC(=O)N4CCCC4)C3=O)ccc2o1`, for which the Activity in the assay with Plasma stood at 60 µM.
On to `Cc1cc2cc(N/C(=N\C(=O)c3cncc(C(N)=O)c3)N[C@H]3CCCCN(CC(=O)N4CCCC4)C3=O)ccc2o1`, for which the results for the pIC50 at Cytochrome P450 2C19, on Cytochrome P450 3A4 and at Cytochrome P450 2C9 were 4.43, 6.40 and 5.00, respectively. Moreover, in the assay on Plasma, the Activity worked out at 7 µM.
At Coagulation factor X, `Cc1cc2cc(N/C(=N/[N+](=O)[O-])N[C@H]3CCCCN(CC(=O)N4CCCC4)C3=O)ccc2o1` had a pIC50 of 7.60. Further, in the assay on Plasma, the Activity was above 50 µM.
As to `Cc1cc2cc(N/C(=N\C(=O)c3ccc(C(=O)N(C)C)cc3)N[C@H]3CCCCN(CC(=O)N4CCCC4)C3=O)ccc2o1`, the pIC50 against Coagulation factor X is 8.52. Further, in the assay on Plasma, the Activity was 4 µM. In the assay on Rattus norvegicus [1], the “fold change (FC)” value is given as “>=3.6”.
As to `Cc1cc2cc(N/C(=N\C(=O)N(C)C)N[C@H]3CCCCN(CC(=O)N4CCCC4)C3=O)ccc2o1`, the Activity with Plasma came out at 55 µM.
With `Cc1cc2cc(N/C(=N\C(=O)c3ccc(C(N)=O)nc3)N[C@H]3CCCCN(CC(=O)N4CCCC4)C3=O)ccc2o1`, the results for the pIC50 against Cytochrome P450 2C19, on Cytochrome P450 3A4 and on Cytochrome P450 2C9 were 4.89, 4.74 and 4.66, respectively. In the assay on Plasma, the Activity was determined as 5.7 µM.
`Cc1cc2cc(N/C(=N\C(=O)c3ccncc3)N[C@H]3CCCCN(CC(=O)N4CCCC4)C3=O)ccc2o1`: the Activity in the assay with Plasma was determined as 16 µM.
Same read-out and setting: the result for `COC(=O)c1ccc(C(=O)/N=C(\Nc2ccc3oc(C)cc3c2)N[C@H]2CCCCN(CC(=O)N3CCCC3)C2=O)nc1` reads 16 µM.
Still for that read-out and setting: the result for `Cc1cc2cc(N/C(=N\C(=O)c3cccc(Cl)c3)N[C@H]3CCCCN(CC(=O)N4CCCC4)C3=O)ccc2o1` reads above 50 µM.
With `Cc1cc2cc(N/C(=N\C(=O)c3ccc[n+]([O-])c3)N[C@H]3CCCCN(CC(=O)N4CCCC4)C3=O)ccc2o1`, the negative-log IC50 (pIC50) at Coagulation factor X was 8.00; against Cytochrome P450 2C19 it was 3.89; against Cytochrome P450 3A4 it was 6.05; at Cytochrome P450 2C9, 3.91. Also, in the assay with Plasma, the Activity was 3 µM.
The compound `Cc1cc2cc(N/C(=N\S(N)(=O)=O)N[C@H]3CCCCN(CC(=O)N4CCCC4)C3=O)ccc2o1` showed a pIC50 at Coagulation factor X of 7.92. Further, in the assay with Plasma, the Activity is above 50 µM.
Consider `Cc1cc2cc(/N=C(/NC(=O)c3cccnc3)N[C@H]3CCCCN(CC(=O)N4CCCC4)C3=O)ccc2o1`, for which the pIC50 was 5.10 on Cytochrome P450 2C19, 6.52 on Cytochrome P450 3A4 and 5.00 against Cytochrome P450 2C9. In addition, the “fold change (FC)” value in the assay with Rattus norvegicus [2] is reported as “>=3.2”. The Activity with Plasma came to 7 µM.
Take `Cc1cc2cc(N/C(=N\C(=O)c3cnccn3)N[C@H]3CCCCN(CC(=O)N4CCCC4)C3=O)ccc2o1`: in the assay with Plasma, the Activity amounted to 18 µM.
Turning to `CCOC(=O)/N=C(\Nc1ccc2oc(C)cc2c1)N[C@H]1CCCCN(CC(=O)N2CCCC2)C1=O`, the Activity with Plasma worked out at 34 µM.
As to `Cc1cc2cc(N/C(=N\C(=O)c3ccoc3)N[C@H]3CCCCN(CC(=O)N4CCCC4)C3=O)ccc2o1`, in the assay with Plasma, the Activity came to 33 µM.
`Cc1cc2cc(N/C(=N\S(=O)(=O)c3ccccc3)N[C@H]3CCCCN(CC(=O)N4CCCC4)C3=O)ccc2o1` showed a pIC50 against Coagulation factor X of 7.62. The Activity in the assay with Plasma was above 50 µM.
On the same counts, the results for `Cc1cc2cc(N/C(=N\C(=O)c3cccc(C(=O)N(C)C)c3)N[C@H]3CCCCN(CC(=O)N4CCCC4)C3=O)ccc2o1` are 8.00 and 8 µM.
For the compound `Cc1cc2cc(N/C(=N\C(=O)c3ccc(C(=O)O)cc3)N[C@H]3CCCCN(CC(=O)N4CCCC4)C3=O)ccc2o1`, the Activity with Plasma worked out at 5 µM.
Regarding `Cc1cc2cc(N/C(=N\C(=O)c3ccccc3)N[C@H]3CCCCN(CC(=O)N4CCCC4)C3=O)ccc2o1`, the Activity in the assay with Plasma was found to be 48 µM.
With `Cc1cc2cc(/N=C(/NC#N)N[C@H]3CCCCN(CC(=O)N4CCCC4)C3=O)ccc2o1`, the “fold change (FC)” value was “>=1.8” with Rattus norvegicus [2] and at least 1.8 in the assay with Rattus norvegicus [1]. In addition, in the assay with Plasma, the Activity was 32 µM.
Turning to `Cc1cc2cc(N/C(=N\C(=O)c3ccc(C(=O)O)nc3)N[C@H]3CCCCN(CC(=O)N4CCCC4)C3=O)ccc2o1`, the results for the pIC50 on Cytochrome P450 2C19, at Cytochrome P450 3A4 and against Cytochrome P450 2C9 were 4.33, 4.06 and 3.91, respectively. For the same compound, the Activity with Plasma worked out at 6.8 µM.
The like results for `Cc1ccc(C(=O)/N=C(\Nc2ccc3oc(C)cc3c2)N[C@H]2CCCCN(CC(=O)N3CCCC3)C2=O)cn1` were, in that order, 4.57, 5.15, 5.05 and 12 µM.
For the compound `Cc1cc2cc(N/C(=N\C(=O)c3cnn(C)c3)N[C@H]3CCCCN(CC(=O)N4CCCC4)C3=O)ccc2o1`, the Activity with Plasma worked out at 11 µM.
With `Cc1cc2cc(N/C(=N\C(=O)c3ccc(C(N)=O)cc3)N[C@H]3CCCCN(CC(=O)N4CCCC4)C3=O)ccc2o1`, the pIC50 against Coagulation factor X was 8.52. In the assay on Plasma, the Activity amounted to 5 µM. The “fold change (FC)” value in the assay with Rattus norvegicus [1] is reported as “>=3.6”.
Consider `CC(=O)/N=C(\Nc1ccc2oc(C)cc2c1)N[C@H]1CCCCN(CC(=O)N2CCCC2)C1=O`, for which the Activity in the assay on Plasma is 70 µM.
As for `Cc1cc2cc(N/C(=N\C(=O)c3cccc(C(N)=O)c3)N[C@H]3CCCCN(CC(=O)N4CCCC4)C3=O)ccc2o1`, on Coagulation factor X, the pIC50 was 7.74. Also, in the assay with Plasma, the Activity turned out to be 7 µM.
In the case of `Cc1cc2cc(N/C(=N\C(=O)c3ccc(Cl)nc3)N[C@H]3CCCCN(CC(=O)N4CCCC4)C3=O)ccc2o1`, the negative logarithm of the IC50 (pIC50) on Cytochrome P450 2C19 is 4.66; against Cytochrome P450 3A4, 5.10; at Cytochrome P450 2C9, 4.92. For the same compound, in the assay on Plasma, the Activity amounted to 14 µM.
Take `Cc1cc2cc(N/C(=N\C(=O)c3ccsc3)N[C@H]3CCCCN(CC(=O)N4CCCC4)C3=O)ccc2o1`: in the assay with Plasma, the Activity was 19 µM.
As to `Cc1cc2cc(N/C(=N\S(C)(=O)=O)N[C@H]3CCCCN(CC(=O)N4CCCC4)C3=O)ccc2o1`, the pIC50 against Coagulation factor X was 8.00. In addition, the Activity in the assay with Plasma was determined as 60 µM.
With `Cc1cc2cc(N/C(=N\C(=O)c3nnn(C)n3)N[C@H]3CCCCN(CC(=O)N4CCCC4)C3=O)ccc2o1`, the Activity with Plasma stood at 28 µM.
Same read-out and setting: to `COC(=O)c1ccc(C(=O)/N=C(\Nc2ccc3oc(C)cc3c2)N[C@H]2CCCCN(CC(=O)N3CCCC3)C2=O)cc1` belongs 18 µM.
Regarding `CNC(=O)c1ccc(C(=O)/N=C(\Nc2ccc3oc(C)cc3c2)N[C@H]2CCCCN(CC(=O)N3CCCC3)C2=O)cn1`, the pIC50 at Cytochrome P450 2C19 was 4.92; on Cytochrome P450 3A4 it was 4.74; on Cytochrome P450 2C9 it was 4.62. Moreover, the Activity in the assay with Plasma is 3 µM.
As to `COC(=O)c1cccc(C(=O)/N=C(\Nc2ccc3oc(C)cc3c2)N[C@H]2CCCCN(CC(=O)N3CCCC3)C2=O)c1`, the pIC50 on Coagulation factor X is 8.30. Moreover, in the assay with Plasma, the Activity worked out at 41 µM.
